The values that follow come from ChEMBL document CHEMBL1156288, “Synthesis and evaluation of tricyclic derivatives containing a non-aromatic amide as inhibitors of poly(ADP-ribose)polymerase-1 (PARP-1)” (Bioorg Med Chem Lett, 2010).

For data set [1], the target named is T1, Poly [ADP-ribose] polymerase 1 (Homo sapiens, UniProt P09874). The following applies: CHO-K1.
A short description of data set [2]: Solubility in water. Type of data set: physicochemical. The following applies: buffer.
In data set [3] the target is T1, Poly [ADP-ribose] polymerase 1. Put plainly: Inhibition of PARP1.
The nature of data set [4]: Ratio of drug level in brain to plasma in rat at 10 mg/kg, iv after 4 hrs by LC/MS/MS analysis. Type of data set: ADME, organism-based. More on the design: dose 10 mg/kg, route intravenous. The essentials:
(§1)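 Single intravenous dose of 10 mg/kg in rats, n = 3. Brain (ng/g) and plasma (ng/ml) concentrations measured by LC/MS/MS at 0.17, 0.75 and 4.00 h. Ratio is brain over plasma concentration.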

Data set [5] can be described thus: Drug level in rat brain at 10 mg/kg, iv after 0.75 hrs by LC/MS/MS analysis. Type of data set: ADME, organism-based. Also on record: dose 10 mg/kg, route intravenous. The following applies: read-out: Drug uptake. The method in brief:
as §1

Data set [6] is described as follows: Half life in rat at 10 mg/kg, iv by LC/MS/MS analysis. It is filed as ADME, organism-based. Also on record: dose 10 mg/kg, route intravenous. The note with it: in vivo. The essentials:
(§2)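 Rats (n = 3) given 10 mg/kg by intravenous administration; plasma levels measured by LC/MS/MS; AUC0-inf, CL and t1/2 reported.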

A short description of data set [7]: Ratio of drug level in brain to plasma in rat at 10 mg/kg, iv after 0.75 hrs by LC/MS/MS analysis. Also on record: dose 10 mg/kg, route intravenous. Type of data set: ADME, organism-based. The method in brief: as §1
A short description of data set [8]: Drug level in rat brain at 10 mg/kg, iv after 0.17 hrs by LC/MS/MS analysis. Type of data set: ADME, organism-based. The note with it: read-out: Drug uptake. More on the design: dose 10 mg/kg, route intravenous. The method in brief:
as §1

The nature of data set [9]: Half life in human liver microsomes by LC/MS/MS analysis. Type of data set: ADME, Microsome. The essentials: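 Human liver microsomes incubated at 37 °C. Parent compound quantified by LC/MS/MS at 0, 15, 45 and 80 min, giving t1/2 in min. Mean of triplicate experiments; buspirone run alongside.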
(In general: Liver microsomes are vesicles of endoplasmic reticulum, rich in cytochrome P450 enzymes.)

Data set [10] in a line: AUC (0 to infinity) in rat at 10 mg/kg, iv by LC/MS/MS analysis. It is filed as ADME, organism-based. The note with it: plasma. Also on record: time infinity, dose 10 mg/kg, route intravenous. The essentials:
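Rats (n = 3) received a single 10 mg/kg intravenous dose. Drug levels were measured by LC/MS/MS, and AUC from zero to infinity was derived alongside clearance and half-life as part of the pharmacokinetic profile.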

A short description of data set [11]: Drug level in rat plasma at 10 mg/kg, iv after 4 hrs by LC/MS/MS analysis. Also on record: dose 10 mg/kg, route intravenous. Type of data set: ADME, organism-based. The method in brief:
as §1

Data set [12] is described as follows: Ratio of drug level in brain to plasma in rat at 10 mg/kg, iv after 0.17 hrs by LC/MS/MS analysis. Type of data set: ADME, organism-based. More on the design: dose 10 mg/kg, route intravenous. The essentials:
as §1

Data set [13] in a line: Drug level in rat plasma at 10 mg/kg, iv after 0.17 hrs by LC/MS/MS analysis. It is filed as ADME, organism-based. Also on record: dose 10 mg/kg, route intravenous. The essentials:
as §1

Data set [14] in a line: Drug level in rat plasma at 10 mg/kg, iv after 0.75 hrs by LC/MS/MS analysis. It is filed as ADME, organism-based. Also on record: dose 10 mg/kg, route intravenous. The essentials: as §1
The nature of data set [15]: Drug level in rat brain at 10 mg/kg, iv after 4 hrs by LC/MS/MS analysis. It is filed as ADME, organism-based. Also on record: dose 10 mg/kg, route intravenous. The following applies: read-out: Drug uptake. The essentials: as §1
Data set [16] can be described thus: Clearance in rat at 10 mg/kg, iv by LC/MS/MS analysis. The note with it: in vivo. Also on record: dose 10 mg/kg, route intravenous. It is filed as ADME, organism-based. The essentials:
as §2

Molecules are shown by their SMILES.

T1 sequence (P09874 whole entry): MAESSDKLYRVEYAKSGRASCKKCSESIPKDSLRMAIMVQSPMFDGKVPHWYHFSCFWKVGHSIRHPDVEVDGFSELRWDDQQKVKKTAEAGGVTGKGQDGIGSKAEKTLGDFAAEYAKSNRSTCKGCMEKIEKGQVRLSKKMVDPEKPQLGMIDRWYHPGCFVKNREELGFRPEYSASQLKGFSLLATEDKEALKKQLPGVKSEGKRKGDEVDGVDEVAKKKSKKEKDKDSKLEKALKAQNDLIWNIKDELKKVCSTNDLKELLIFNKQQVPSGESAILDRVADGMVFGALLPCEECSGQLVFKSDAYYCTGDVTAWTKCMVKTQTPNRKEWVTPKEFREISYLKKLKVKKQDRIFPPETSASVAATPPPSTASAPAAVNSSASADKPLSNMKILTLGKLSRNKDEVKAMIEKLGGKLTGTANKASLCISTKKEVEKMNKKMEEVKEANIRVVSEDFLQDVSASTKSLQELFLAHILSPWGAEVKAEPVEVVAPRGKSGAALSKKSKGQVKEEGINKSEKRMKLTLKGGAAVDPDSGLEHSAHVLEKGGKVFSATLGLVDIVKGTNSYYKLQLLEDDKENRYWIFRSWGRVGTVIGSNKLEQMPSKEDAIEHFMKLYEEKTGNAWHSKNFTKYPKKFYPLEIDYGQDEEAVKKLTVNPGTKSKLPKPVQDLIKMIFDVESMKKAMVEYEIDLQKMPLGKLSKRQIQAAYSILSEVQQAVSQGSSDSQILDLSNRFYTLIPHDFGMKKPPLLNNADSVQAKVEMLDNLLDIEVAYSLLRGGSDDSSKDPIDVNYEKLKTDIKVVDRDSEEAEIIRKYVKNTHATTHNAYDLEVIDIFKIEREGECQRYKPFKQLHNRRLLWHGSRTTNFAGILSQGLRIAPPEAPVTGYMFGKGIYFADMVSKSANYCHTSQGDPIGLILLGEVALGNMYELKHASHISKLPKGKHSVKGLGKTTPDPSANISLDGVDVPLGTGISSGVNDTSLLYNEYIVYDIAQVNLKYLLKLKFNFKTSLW

In turn, `O=S(=O)(NCCCN1CCOCC1)c1ccc2c(c1)Cc1c-2nc(O)c2ccccc12` registered an ED50 in data set [1] of 1000 nM.
For orientation: IC50 means the midpoint of a concentration-inhibition curve. A lower IC50 goes with higher potency. `CCCN1CCCC(Oc2ccc3[nH]c(=O)c4c(c3c2)CCSC4)C1` (stereo not drawn) showed an ED50 in [1] of 740 nM. Besides, the solubility result in data set [2] is listed as “Soluble”. The molecule also gave an IC50 in [3] of 56 nM.
The like results for `CN1CCCC(Oc2ccc3[nH]c(=O)c4c(c3c2)CCSC4)C1` (stereo not drawn) were, in that order, 580 nM, “Soluble” and 39 nM.
As a reminder, the Kp is tissue or fluid exposure divided by exposure in the circulation. The half-life is how long it takes for the measured level to halve. High values mean slow decline, low ones rapid decline. The term AUC(0-inf) denotes total exposure, with the tail of the curve extrapolated. Low readings indicate less exposure, high ones more exposure. Usually clearance stands for the rate of elimination divided by the concentration. A lower clearance goes with a low capacity for elimination. `CCCN1CCC(Oc2ccc3[nH]c(=O)c4c(c3c2)CCSC4)CC1`: in [4], the Kp at 4 h came out at 0.72. Also, the concentration at 0.75 h in [5] is 391 ng/g; in data set [14], 610 ng/mL. The half-life is 207 min in data set [6] and 52.6 min in data set [9]. Besides, the Kp at 0.75 h in data set [7] was found to be 0.64. Also, the concentration at 0.17 h in [8] was 1700 ng/g; in data set [13], 2480 ng/mL. In data set [1], this molecule came in with an ED50 of 220 nM. Moreover, in [10], the AUC(0-inf) was found to be 2910 ng·h/mL. Moreover, the results for the concentration at 4 h in data set [11] and in data set [15] were 18 ng/mL and 13 ng/g, respectively. In addition, in data set [2], the solubility entry was “Soluble”. The same molecule registered an IC50 in [3] of 42 nM. In addition, the Kp at 0.17 h in [12] stood at 0.69. Also, the clearance in data set [16] was 56.7 mL/min/kg.
`CN1CCC(Oc2ccc3[nH]c(=O)c4c(c3c2)CCSC4)C1` (stereo not drawn) registered an ED50 in data set [1] of 730 nM. Moreover, the solubility result in data set [2] is recorded as “Soluble”. Also, inhibition in data set [3] was half-maximal at 80 nM (IC50).
In data set [9], `O=C1CC2(CCCC2)CC(=O)N1CCCCN1CCN(c2ncccn2)CC1` [BUSPIRONE] had a half-life of 3.8 min.
The molecule `O=c1[nH]c2ccc(OC3CCN(CCc4ccccc4)CC3)cc2c2c1CSCC2` had an ED50 in data set [1] of 360 nM. For the same molecule, the solubility entry in data set [2] is reported as “Soluble”. The molecule also displayed an IC50 in data set [3] of 38 nM.
The like results for `O=c1[nH]c2ccc(OC3CCN(CCN4CCCCC4)CC3)cc2c2c1CSCC2` were, in that order, > 30000 nM, “Soluble” and 173 nM.
Take `O=c1[nH]c2ccc(OC3CCN(Cc4ccccc4)CC3)cc2c2c1CSCC2`: the ED50 in [1] is 800 nM. In addition, the solubility result in data set [2] is recorded as “Soluble”. In [3], this molecule registered an IC50 of 53 nM.
The matching figures for `CCN1CCCC(Oc2ccc3[nH]c(=O)c4c(c3c2)CCSC4)C1` (stereo not drawn): 280 nM, “Soluble” and 25 nM.
The like results for `CCCCCN1CCC(Oc2ccc3[nH]c(=O)c4c(c3c2)CCSC4)CC1` were, in that order, 580 nM, “Soluble” and 45 nM.
The molecule `O=c1[nH]c2ccc(OC3CCN(CCO)CC3)cc2c2c1CSCC2` yielded an ED50 in data set [1] of 1600 nM. Further, the solubility result in [2] is given as “Soluble”. For the same molecule, the IC50 in [3] came to 29 nM.
The like results for `CC(C)CCN1CCC(Oc2ccc3[nH]c(=O)c4c(c3c2)CCSC4)CC1` were, in that order, 740 nM, “Soluble” and 71 nM.
The molecule `O=c1[nH]c2ccc(OC3CCCNC3)cc2c2c1CSCC2` (stereo not drawn) returned an ED50 in [1] of 890 nM. Further, the solubility entry in data set [2] is “Soluble”. For the same molecule, the IC50 in data set [3] was 28 nM.
As to `COCCN1CCC(Oc2ccc3[nH]c(=O)c4c(c3c2)CCSC4)CC1`, the ED50 in [1] was 1260 nM. For the same molecule, in data set [2], the solubility entry is recorded as “Soluble”. For the same molecule, the IC50 in [3] is 40 nM.
In turn, `CN(C)c1ccc(CCN2CCC(Oc3ccc4[nH]c(=O)c5c(c4c3)CCSC5)CC2)cc1` registered an ED50 in [1] of 9440 nM. Moreover, the solubility result in [2] is given as “Soluble”. Also, the IC50 in data set [3] is > 10000 nM.
The like results for `CCN1CCC(Oc2ccc3[nH]c(=O)c4c(c3c2)CCSC4)C1` (stereo not drawn) were, in that order, 350 nM, “Soluble” and 13 nM.
The molecule `O=c1[nH]c2ccc(O)cc2c2c1CSCC2` had an IC50 in data set [3] of 99 nM.
`O=c1[nH]c2ccc(OC3CCN(c4ccccc4)CC3)cc2c2c1CSCC2` displayed an ED50 in [1] of 1860 nM. In addition, the IC50 in data set [3] worked out at 695 nM.
